Measurements of several laboratories.
Protocols differ between the studies behind these lines.
Target: Bone morphogenetic protein receptor type-1A (BMPR1A, Homo sapiens, UniProt P36894)

CN(C)c1ncnc(-c2ccc3nc(Nc4cc(CN5CCN(C(=O)CC(F)(F)F)CC5)ccn4)[nH]c3c2)c1Cl  remaining binding (cell-free assay, competition with immobilised ligand; 1 µM): 95%
CN(c1nccc(-c2cnn3ncccc23)n1)C1CC1  remaining binding (binding; 1 µM): 78%
O=C(c1ccc(Nc2nccc(-c3cc4ccccc4s3)n2)cc1)N1CCC(N2CCCC2)CC1  remaining binding (binding, competition with immobilised ligand; 1 µM): 75%
CS(=O)(=O)NCC[C@H](NC(=O)c1cncc2c1cnn2-c1ccc(F)cc1)c1ccnc(S(C)(=O)=O)c1  remaining binding (binding, competition with immobilised ligand; 1 µM): 92%
C[C@@H](c1ccc(-n2cnc3c(N)ncnc32)cc1)N1CCc2nn(C)c(Cc3ccccc3)c2C1=O  remaining binding (binding, competition with immobilised ligand; 0.1 µM): 100%
Nc1ncc2c(n1)-c1c([nH]c3ccc(C#CC4CC4)cc13)CCCC2  remaining binding (binding, competition with immobilised ligand; 1 µM): 95%
c1cncc(-c2cccc(Nc3nccc(NC4CCCCC4)n3)c2)c1  remaining binding (binding, competition with immobilised ligand; 10 µM): 73%
N[C@@H]1CCN(c2nccc(-c3cnn4ncccc34)n2)C1  remaining binding (binding; 1 µM): 100%
COc1cccc(CNC(=O)c2nc3scc(COCc4ccc(C(=O)O)cc4)c3c(=O)[nH]2)c1  remaining binding (cell-free assay, competition with immobilised ligand; 1 µM): 100%
COc1ncc2cc3ccccc3nc2c1C#N  remaining binding (binding, competition with immobilised ligand; 5 µM): 94%
O=C(c1ccc(Nc2ncc(Cl)c(-c3ccc(Cl)s3)n2)cc1)N1CCC(N2CCCC2)CC1  remaining binding (binding, competition with immobilised ligand; 1 µM): 59%
CC1=C(C#N)[C@@H](c2ccc3[nH]nc(C)c3c2)C(C#N)=C(c2ccc(Cl)cc2)N1  remaining binding (binding, competition with immobilised ligand; 1 µM): 98.6%
CN(CCCC(F)(F)F)c1nccc(-c2cnn3ncccc23)n1  remaining binding (binding; 1 µM): 83%
COc1cnc(Nc2cccc(S(N)(=O)=O)c2)nc1N1CCN(c2ccccc2)CC1  remaining binding (binding, competition with immobilised ligand; 1 µM): 100%
CN(C)c1nccc(-c2cnn3ncccc23)n1  remaining binding (binding; 1 µM): 81%
CC(=O)N1CCC(c2ccc(C(=O)NC(=N)N)cc2C(F)(F)F)CC1  remaining binding (binding, competition with immobilised ligand; 1 µM): 100%
C[C@H]1CCN(c2nccc(-c3cnn4ncccc34)n2)C1  remaining binding (binding; 1 µM): 68%
O=C(Nc1c[nH]nc1C(=O)NC1CCNCC1)c1cc(F)cc(F)c1  remaining binding (binding, competition with immobilised ligand; 1 µM): 89%
O=C(NCCCN1CCOCC1)c1ccc(Nc2nccc(-c3cc4ccccc4s3)n2)cc1  remaining binding (binding, competition with immobilised ligand; 1 µM): 78%
CN(c1ccnc(CNc2nc(Nc3ccc4c(c3)CC(=O)N4)ncc2C(F)(F)F)n1)S(C)(=O)=O  remaining binding (binding, competition with immobilised ligand; 1 µM): 89%
